This experiment is filed under the species Homo sapiens. In words: Bronchorelaxing effect on LTD4-contracted small human lung airways assessed as remaining contraction at 10 uM after 1.5 hrs relative to control. The format is functional. A digest of the protocol:
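Human small airways (0.5–1.5 mm diameter) from lung cancer patients, in vitro. Each preparation contracted with 10 nM LTD4 untreated, then again after 1.5 h exposure to 10 µM test compound. Value is the percent of the full LTD4 contraction that remains, given as arithmetic mean ± SEM with n in parentheses.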

The values below come from ChEMBL document CHEMBL1144018, “SAR studies of capsazepinoid bronchodilators. Part 2: Chlorination and catechol replacement in the A-ring” (Bioorg Med Chem, 2008).

For `Oc1cc2c(c(Cl)c1O)CCCN(C(=S)NCCc1ccc(Cl)cc1)C2`, the Activity worked out at 64%.
Turning to `Oc1c(O)c(Cl)c2c(c1Cl)CCN(C(=S)NCCc1ccc(Cl)cc1)C2`, the Activity came out at 14%.
Take `S=C(NCCc1ccc(Cl)cc1)N1CCc2ccccc2C1`: the Activity is 83%.
As for `Oc1cc2c(cc1Cl)CN(C(=S)NCCc1ccc(Cl)cc1)CC2`, the Activity stood at 73%.
For the compound `CC1Cc2c(Cl)c(O)c(O)c(Cl)c2CN1C(=S)NCCc1ccc(Cl)cc1` (stereo unspecified), the Activity was 31%.
For the compound `Oc1cc2c(cc1Cl)CN(C(=S)NCCc1ccc(Cl)cc1)CCC2`, the Activity amounted to 49%.
Then `Nc1ccc2c(c1)CN(C(=S)NCCc1ccc(Cl)cc1)CC2`, with 79%; and `Oc1cc2c(cc1Cl)CCN(C(=S)NCCc1ccc(Cl)cc1)C2`, with 69%.
In the case of `CS(=O)(=O)Nc1ccc2c(c1)CCN(C(=S)NCCc1ccc(Cl)cc1)C2`, the Activity worked out at 75%.
Then `Oc1cc2c(cc1Cl)CCCN(C(=S)NCCc1ccc(Cl)cc1)C2`, with 56%; and `Oc1ccc2c(c1Cl)CCCN(C(=S)NCCc1ccc(Cl)cc1)C2`, with 67%.
As for `COC(=O)c1cc2c(cc1C(=O)OC)CN(C(=S)NCCc1ccc(Cl)cc1)CC2`, the Activity was determined as 87%.
Turning to `N#Cc1cc2c(cc1C#N)CN(C(=S)NCCc1ccc(Cl)cc1)CC2`, the Activity turned out to be 84%.
As to `Oc1ccc2c(c1Cl)CCN(C(=S)NCCc1ccc(Cl)cc1)C2`, the Activity amounted to 69%.
For `CS(=O)(=O)Nc1ccc2c(c1)CN(C(=S)NCCc1ccc(Cl)cc1)CC2`, the Activity was 72%.
Then `Oc1c(O)c(Cl)c2c(c1Cl)CCN(C(=S)NCCc1ccc(Cl)cc1)CC2`, with 29%; and `Oc1cc2c(c(Cl)c1O)CCN(C(=S)NCCc1ccc(Cl)cc1)C2`, with 40%.
In the case of `CC1c2c(Cl)c(O)c(O)c(Cl)c2CCN1C(=S)NCCc1ccc(Cl)cc1` (stereo unspecified), the Activity was found to be 48%.
Then `Oc1c(Cl)cc2c(c1Cl)CN(C(=S)NCCc1ccc(Cl)cc1)CC2`, with 57%; and `Nc1ccc2c(c1)CCN(C(=S)NCCc1ccc(Cl)cc1)C2`, with 62%.
As to `O=C(O)c1cc2c(cc1C(=O)O)CN(C(=S)NCCc1ccc(Cl)cc1)CC2`, the Activity is 99%.
In the case of `Oc1ccc2c(c1Cl)CN(C(=S)NCCc1ccc(Cl)cc1)CC2`, the Activity was determined as 47%.
As for `Oc1c(Cl)cc2c(c1Cl)CCN(C(=S)NCCc1ccc(Cl)cc1)C2`, the figure is 55%.
Turning to `Oc1c(O)c(Cl)c2c(c1Cl)CCCN(C(=S)NCCc1ccc(Cl)cc1)C2`, the Activity came to 38%.
As for `Oc1cc2c(c(Cl)c1O)CN(C(=S)NCCc1ccc(Cl)cc1)CCC2`, the figure is 63%; as for `Oc1c(O)c(Cl)c2c(c1Cl)CCN(C(=S)NCCc1ccc(Cl)cc1)C2Cc1ccccc1` (stereo unspecified), 84%.
As for `Oc1c(Cl)cc2c(c1Cl)CCCN(C(=S)NCCc1ccc(Cl)cc1)C2`, the figure is 30%; as for `Oc1c(O)c(Cl)c2c(c1Cl)CN(C(=S)NCCc1ccc(Cl)cc1)C2`, 31%; as for `Oc1cc2c(c(Cl)c1O)CN(C(=S)NCCc1ccc(Cl)cc1)CC2`, 49%.
Then `Oc1cc2c(c(Cl)c1O)CN(C(=S)NCCc1ccc(Cl)cc1)C2`, with 65%; and `Oc1ccc2c(c1Cl)CN(C(=S)NCCc1ccc(Cl)cc1)CCC2`, with 46%.
